The source of these data is ChEMBL document CHEMBL2424622, “Development of amino-pyrimidine inhibitors of c-Jun N-terminal kinase (JNK): kinase profiling guided optimization of a 1,2,3-benzotriazole lead” (Bioorg Med Chem Lett, 2013).

Assay [1] deals with MAP kinase-interacting serine/threonine-protein kinase 1 (Homo sapiens, UniProt Q9BUB5). Put plainly: Competitive binding affinity to MKNK1 (unknown origin) at 10 uM in presence of ATP relative to control.
In assay [2] the target is T1, Ephrin type-B receptor 2 (Homo sapiens) (UniProt P29323).
T1 sequence (whole entry): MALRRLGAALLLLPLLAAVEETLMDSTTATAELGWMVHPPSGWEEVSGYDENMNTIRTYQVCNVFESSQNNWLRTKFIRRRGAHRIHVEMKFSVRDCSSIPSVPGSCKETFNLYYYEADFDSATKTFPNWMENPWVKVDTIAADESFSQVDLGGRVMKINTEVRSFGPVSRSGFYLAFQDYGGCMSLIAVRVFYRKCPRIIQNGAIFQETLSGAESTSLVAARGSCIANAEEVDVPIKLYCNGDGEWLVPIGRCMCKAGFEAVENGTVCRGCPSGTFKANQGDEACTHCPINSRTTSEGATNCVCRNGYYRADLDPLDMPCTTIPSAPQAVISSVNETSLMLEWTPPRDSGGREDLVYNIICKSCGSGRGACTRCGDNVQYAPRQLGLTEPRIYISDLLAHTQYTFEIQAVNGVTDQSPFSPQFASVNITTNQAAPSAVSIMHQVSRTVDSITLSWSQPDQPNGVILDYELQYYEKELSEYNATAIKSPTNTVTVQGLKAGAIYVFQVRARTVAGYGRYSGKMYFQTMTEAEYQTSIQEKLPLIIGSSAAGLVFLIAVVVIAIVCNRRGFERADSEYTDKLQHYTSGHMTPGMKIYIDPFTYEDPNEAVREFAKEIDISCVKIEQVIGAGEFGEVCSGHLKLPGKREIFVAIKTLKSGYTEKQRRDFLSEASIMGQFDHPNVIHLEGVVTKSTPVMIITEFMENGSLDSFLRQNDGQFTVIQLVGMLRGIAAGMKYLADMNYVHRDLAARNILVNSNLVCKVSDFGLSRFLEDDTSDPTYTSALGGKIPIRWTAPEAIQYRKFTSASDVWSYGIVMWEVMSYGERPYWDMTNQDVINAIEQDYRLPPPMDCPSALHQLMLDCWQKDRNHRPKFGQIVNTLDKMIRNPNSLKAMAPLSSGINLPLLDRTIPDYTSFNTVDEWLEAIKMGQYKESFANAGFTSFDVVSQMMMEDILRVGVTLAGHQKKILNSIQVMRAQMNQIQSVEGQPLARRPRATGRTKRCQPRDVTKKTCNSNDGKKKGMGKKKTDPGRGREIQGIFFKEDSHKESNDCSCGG
Put plainly: Competitive binding affinity to EPHB2 (unknown origin) at 10 uM in presence of ATP relative to control. The essentials: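 In vitro ATP-site competition binding assay, part of profiling against a diverse panel of 128 kinases. Each compound was tested at a single concentration of 10 µM. Kinome selectivity was summarized as S15 selectivity scores.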

For assay [3], the target named is T2, Mitogen-activated protein kinase kinase kinase 5 (Homo sapiens) (UniProt Q99683).
T2 sequence (whole entry): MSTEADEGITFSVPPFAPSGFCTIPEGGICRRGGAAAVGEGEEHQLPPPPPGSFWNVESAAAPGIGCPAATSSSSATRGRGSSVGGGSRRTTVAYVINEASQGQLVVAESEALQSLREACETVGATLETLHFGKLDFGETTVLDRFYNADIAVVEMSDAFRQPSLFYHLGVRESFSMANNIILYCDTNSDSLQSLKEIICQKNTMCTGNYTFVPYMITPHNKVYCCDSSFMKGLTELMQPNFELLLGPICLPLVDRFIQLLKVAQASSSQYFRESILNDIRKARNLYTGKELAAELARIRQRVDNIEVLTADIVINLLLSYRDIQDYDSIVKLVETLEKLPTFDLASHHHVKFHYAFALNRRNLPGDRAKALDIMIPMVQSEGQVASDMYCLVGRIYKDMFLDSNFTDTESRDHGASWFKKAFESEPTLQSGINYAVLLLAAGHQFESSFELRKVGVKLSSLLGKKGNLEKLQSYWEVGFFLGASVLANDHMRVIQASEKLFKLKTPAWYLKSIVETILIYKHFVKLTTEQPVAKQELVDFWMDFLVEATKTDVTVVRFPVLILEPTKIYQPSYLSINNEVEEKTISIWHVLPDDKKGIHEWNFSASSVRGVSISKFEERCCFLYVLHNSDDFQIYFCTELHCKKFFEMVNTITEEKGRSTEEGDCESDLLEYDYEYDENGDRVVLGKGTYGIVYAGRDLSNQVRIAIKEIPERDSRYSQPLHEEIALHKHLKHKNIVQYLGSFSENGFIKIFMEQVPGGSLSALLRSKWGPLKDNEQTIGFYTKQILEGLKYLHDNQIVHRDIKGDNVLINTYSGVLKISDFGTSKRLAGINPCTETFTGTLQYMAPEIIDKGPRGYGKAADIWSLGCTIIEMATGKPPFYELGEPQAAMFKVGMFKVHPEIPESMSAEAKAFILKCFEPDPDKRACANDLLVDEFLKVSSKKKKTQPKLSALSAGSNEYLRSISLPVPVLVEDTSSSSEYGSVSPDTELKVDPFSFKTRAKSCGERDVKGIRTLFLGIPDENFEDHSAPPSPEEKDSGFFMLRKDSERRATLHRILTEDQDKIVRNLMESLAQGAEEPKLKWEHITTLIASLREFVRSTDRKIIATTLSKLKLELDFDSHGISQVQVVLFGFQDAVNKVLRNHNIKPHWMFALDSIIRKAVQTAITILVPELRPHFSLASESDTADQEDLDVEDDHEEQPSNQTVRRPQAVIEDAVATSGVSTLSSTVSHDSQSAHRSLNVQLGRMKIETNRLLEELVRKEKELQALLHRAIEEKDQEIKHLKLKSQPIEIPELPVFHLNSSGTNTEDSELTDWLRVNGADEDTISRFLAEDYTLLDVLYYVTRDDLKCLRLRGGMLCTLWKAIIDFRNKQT
Put plainly: Competitive binding affinity to MAP3K5 (unknown origin) at 10 uM in presence of ATP relative to control.

In assay [4] the target is T3, Myosin light chain kinase family member 4 (Homo sapiens) (UniProt Q86YV6).
T3 sequence (whole entry): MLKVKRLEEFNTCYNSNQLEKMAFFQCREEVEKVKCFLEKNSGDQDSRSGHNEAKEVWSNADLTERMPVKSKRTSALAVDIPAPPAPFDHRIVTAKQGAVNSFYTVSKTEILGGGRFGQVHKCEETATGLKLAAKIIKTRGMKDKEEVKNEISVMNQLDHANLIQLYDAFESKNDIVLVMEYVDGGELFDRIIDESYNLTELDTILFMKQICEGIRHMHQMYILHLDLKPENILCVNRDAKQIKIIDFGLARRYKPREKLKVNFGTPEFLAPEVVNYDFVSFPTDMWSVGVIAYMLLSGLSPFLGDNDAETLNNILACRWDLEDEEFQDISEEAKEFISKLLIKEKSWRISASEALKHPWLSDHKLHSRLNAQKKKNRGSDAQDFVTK
Put plainly: Competitive binding affinity to SgK085 (unknown origin) at 10 uM in presence of ATP relative to control.

A word on the inhibition: it is the change of the read-out against control, counted positive when it falls.

Molecules are shown by their SMILES.

MAP kinase-interacting serine/threonine-protein kinase 1, sequence (Q9BUB5 whole entry, looked up): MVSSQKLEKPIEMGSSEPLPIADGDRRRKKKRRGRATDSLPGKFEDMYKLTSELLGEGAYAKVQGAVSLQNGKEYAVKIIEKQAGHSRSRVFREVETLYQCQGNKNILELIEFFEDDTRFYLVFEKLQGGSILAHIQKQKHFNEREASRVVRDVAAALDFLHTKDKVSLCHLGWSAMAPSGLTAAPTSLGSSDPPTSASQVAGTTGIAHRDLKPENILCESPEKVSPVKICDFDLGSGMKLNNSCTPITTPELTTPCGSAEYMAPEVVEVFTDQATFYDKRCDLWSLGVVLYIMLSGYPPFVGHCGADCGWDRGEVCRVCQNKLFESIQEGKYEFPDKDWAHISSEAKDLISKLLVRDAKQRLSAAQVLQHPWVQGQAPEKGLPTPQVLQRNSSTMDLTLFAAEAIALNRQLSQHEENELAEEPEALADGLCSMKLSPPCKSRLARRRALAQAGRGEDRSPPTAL

Consider `O[C@H]1CC[C@H](Nc2nccc(-n3ccc4ccccc43)n2)CC1`, for which the inhibition was under 50% in assay [1], under 50% in assay [2], under 50% in assay [3] and 98% in assay [4].
For the molecule `O[C@H]1CC[C@H](Nc2nccc(-n3nnc4ccccc43)n2)CC1`, the inhibition is 97% in assay [1], under 50% in assay [2], under 50% in assay [3] and 97% in assay [4].
For `CS(=O)(=O)CCCOc1cccc2c1ccn2-c1ccnc(N[C@H]2CC[C@H](C(=O)N3CCC(O)CC3)CC2)n1`, the inhibition in assay [1] and in assay [4] was over 85% throughout.
Consider `O[C@H]1CC[C@H](Nc2nccc(-n3ncc4ccccc43)n2)CC1`, for which the inhibition in assay [1] was 70%; in assay [2] it was under 50%; in assay [3], under 50%; in assay [4] it was 96%.
Take `O[C@H]1CC[C@H](Nc2nccc(-c3n[nH]c4ccccc34)n2)CC1`: the inhibition in assay [2] is under 50%.
